Active and inactive are the calls of the source. Unless noted, the rule behind the calls is not given here.
Tests used:
Mus musculus [1] = assay: Anticonvulsant activity against subcutaneous pentylenetetrazole-induced seizures in Swiss albino mouse at 300 mg/kg, ip after 0.5 hrs; type: functional, organism-based; parameters: dose 300 mg/kg
Method in brief: (§1)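 Mice; subcutaneous pentylenetetrazole seizure screen after ip dosing at 30, 100 and 300 mg/kg, read 0.5 and 4.0 h post-dose. Scored as the lowest dose protecting at least half of the animals. Absence of activity is judged at the 300 mg/kg maximum.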

Mus musculus [2] = assay: Anticonvulsant activity against maximal electroshock-induced seizures in ip dosed Swiss albino mouse assessed as minimum effective dose after 4 hrs; type: functional; details: read-out: MED
Method in brief: (§2)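 Mice; compounds given ip at 30, 100 and 300 mg/kg and tested in the maximal electroshock seizure model at 0.5 and 4.0 h after dosing. Read-out is the minimal dose giving protection in half or more of the animals. Absence of activity is judged at the 300 mg/kg maximum.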

Mus musculus [3] = assay: Anticonvulsant activity against subcutaneous pentylenetetrazole-induced seizures in ip dosed Swiss albino mouse assessed as minimum effective dose after 4 hrs; type: functional; details: read-out: MED; method in brief: as §1
Rattus norvegicus [4] = assay: Anticonvulsant activity against subcutaneous strychnine-induced seizures in Wistar rat at 300 mg/kg, ip after 4 hrs; type: functional, organism-based; parameters: dose 300 mg/kg
Method in brief: (§3)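 Rats; subcutaneous strychnine-induced seizure model with compounds given intraperitoneally at 30, 100 and 300 mg/kg. Activity is checked at 0.5 h and 4.0 h and recorded as the minimal dose active in at least half of the animals. Absence of activity is judged at the 300 mg/kg maximum.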

Mus musculus [5] = assay: Neurotoxicity in ip dosed Swiss albino mouse assessed as minimum dose required to cause toxicity after 4 hrs; type: organism-based; details: in vivo
Method in brief: (§4)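 Acute neurotoxicity by rotorod test in mice given 30, 100 and 300 mg/kg ip, assessed 0.5 and 4.0 h after dosing. Reported as the minimal dose producing the effect in half or more of the animals. Absence of activity is judged at the 300 mg/kg maximum.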

Mus musculus [6] = assay: Neurotoxicity in Swiss albino mouse at 300 mg/kg, ip after 0.5 hrs; type: toxicity, organism-based; parameters: dose 300 mg/kg, route intraperitoneal; details: in vivo; method in brief: as §4
Mus musculus [7] = assay: Anticonvulsant activity against maximal electroshock-induced seizures in Swiss albino mouse at 300 mg/kg, ip after 0.5 hrs; type: functional, organism-based; parameters: dose 300 mg/kg; method in brief: as §2
Rattus norvegicus [8] = assay: Anticonvulsant activity against subcutaneous strychnine-induced seizures in Wistar rat at 300 mg/kg, ip after 0.5 hrs; type: functional, organism-based; parameters: dose 300 mg/kg; method in brief: as §3
Mus musculus [9] = assay: Anticonvulsant activity against maximal electroshock-induced seizures in ip dosed Swiss albino mouse assessed as minimum effective dose after 0.5 hrs; type: functional; details: read-out: MED; method in brief: as §2
Mus musculus [10] = assay: Anticonvulsant activity against subcutaneous pentylenetetrazole-induced seizures in Swiss albino mouse at 300 mg/kg, ip after 4 hrs; type: functional, organism-based; parameters: dose 300 mg/kg; method in brief: as §1
Mus musculus [11] = assay: Anticonvulsant activity against subcutaneous pentylenetetrazole-induced seizures in ip dosed Swiss albino mouse assessed as minimum effective dose after 0.5 hrs; type: functional; details: read-out: MED; method in brief: as §1
Mus musculus [12] = assay: Neurotoxicity in ip dosed Swiss albino mouse assessed as minimum dose required to cause toxicity after 0.5 hrs; type: organism-based; details: in vivo; method in brief: as §4
Mus musculus [13] = assay: Anticonvulsant activity against maximal electroshock-induced seizures in Swiss albino mouse at 300 mg/kg, ip after 4 hrs; type: functional, organism-based; parameters: dose 300 mg/kg; method in brief: as §2
Mus musculus [14] = assay: Neurotoxicity in Swiss albino mouse at 300 mg/kg, ip after 4 hrs; type: toxicity, organism-based; parameters: dose 300 mg/kg, route intraperitoneal; details: in vivo; method in brief: as §4
Rattus norvegicus [15] = assay: Anticonvulsant activity against subcutaneous strychnine-induced seizures in ip dosed Wistar rat assessed as minimum effective dose after 4 hrs; type: functional; details: read-out: MED; method in brief: as §3

SMILES	MED (Mus musculus [1])	minimal effective dose (Mus musculus [2]) [mg/kg]	minimal effective dose (Mus musculus [3]) [mg/kg]	MED (Rattus norvegicus [4])	Activity (Mus musculus [5]) [mg/kg]	Activity (Mus musculus [6])	MED (Mus musculus [7])	MED (Rattus norvegicus [8])	minimal effective dose (Mus musculus [9]) [mg/kg]	MED (Mus musculus [10])	minimal effective dose (Mus musculus [11]) [mg/kg]	Activity (Mus musculus [12]) [mg/kg]	MED (Mus musculus [13])	Activity (Mus musculus [14])	minimal effective dose (Rattus norvegicus [15]) [mg/kg]
O=C(N/N=C\c1cccc(O)c1)Nc1nnc(COc2ccc3ccccc3c2)o1	inactive	300	300	inactive	300	Non-toxic	inactive	inactive							
C/C(=N/NC(=O)Nc1nnc(COc2ccc3ccccc3c2)o1)c1ccc(O)cc1	inactive	300		inactive	300	Non-toxic		inactive	100	inactive					
NC(=O)N1c2ccccc2C=Cc2ccccc21 [CARBAMAZEPINE]		100	300	inactive	300			inactive	30		100	100			
O=C(N/N=C\c1ccc(Cl)cc1)Nc1nnc(COc2ccc3ccccc3c2)o1	inactive			inactive			inactive	inactive		inactive		300	inactive	Non-toxic	
O=C1NC(=O)C(c2ccccc2)(c2ccccc2)N1 [PHENYTOIN]	inactive	30			100			inactive	30	inactive		100			100
COc1ccc(/C(=N\NC(=O)Nc2nnc(COc3ccc4ccccc4c3)o2)c2ccccc2)cc1	inactive	300		inactive	300	Non-toxic	inactive	inactive		inactive					
O=C(NN=C(c1ccccc1)c1ccccc1)Nc1nnc(COc2ccc3ccccc3c2)o1	inactive	300		inactive			inactive	inactive		inactive		300		Non-toxic	
C/C(=N/NC(=O)Nc1nnc(COc2ccc3ccccc3c2)o1)c1ccc(Cl)cc1	inactive		300	inactive		Non-toxic	inactive	inactive					inactive	Non-toxic	
CN(C)c1ccc(/C=N\NC(=O)Nc2nnc(COc3ccc4ccccc4c3)o2)cc1	inactive	300		inactive	300	Non-toxic		inactive	100	inactive					
O=C(N/N=C\c1ccccc1)Nc1nnc(COc2ccc3ccccc3c2)o1	inactive	300		inactive	300	Non-toxic	inactive	inactive		inactive					

From ChEMBL document CHEMBL1177802, “Novel semicarbazones based 2,5-disubstituted-1,3,4-oxadiazoles: one more step towards establishing four binding site pharmacophoric model hypothesis for anticonvulsant activity” (Bioorg Med Chem Lett, 2010)
